Test [1] can be described thus: Growth inhibition of VHL-null human RCC4 cells after 4 days by XTT assay. The test is classed as functional. The conditions noted are these: RCC4, 96 h. In short, it runs like this: (§1)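 XTT read-out: 5000 cells/well plated, vehicle or drug added next day, 4-day exposure. Then phenol red-free medium with 0.3 mg/mL XTT, 20% FCS and 2.65 μg/mL N-methyldibenzopyrazine methyl sulfate, 1-2 h at 37 °C, absorbance at 450 nm. GI50 by linear interpolation; single determinations in triplicate. Ratio is the intraexperiment RCC4-VHL GI50 / RCC4 GI50.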
(Tetrazolium dyes change colour on reduction, which living cells bring about.)

Test [2] can be described thus: Ratio of IC50 for human RCC4-VHL cells to IC50 for VHL-null human RCC4 cells. In kind it is functional. In short, it runs like this: as §1
Another test concerns RCC4. Briefly: Induction of autophagy in VHL-null human RCC4 cells assessed as intracytoplasmic vacuoles at 5 uM after 24 h.

Consider 17 molecules from ChEMBL document CHEMBL1154748, “4-Pyridylanilinothiazoles that selectively target von Hippel-Lindau deficient renal cell carcinoma cells by inducing autophagic cell death” (2010).

The source made the active and inactive calls. No cut-off for these calls is given here.

As a reminder, the GI50 is the concentration giving 50% growth inhibition. Low values mean greater sensitivity of the cells, high ones lower sensitivity of the cells.

For the molecule `c1cc(-c2csc(Nc3ccc4c(c3)CCC4)n2)ccn1`, in test [1], it took 2 µM to inhibit growth by half (GI50). The RatioGI50 in test [2] was 10. Besides, the result in the test on RCC4 was Active.

`Cc1cccc(Nc2nc(-c3ccncc3C#CCO)cs2)c1`: the GI50 in test [1] was 0.24 µM. In addition, the RatioGI50 in test [2] stood at 11.9. Besides, the outcome with RCC4 was Active.

In test [1], `Cc1cccc(Nc2nc(-c3ccncc3Cl)cs2)c1` registered a 50% growth inhibitory concentration (GI50) of 2.9 µM. Moreover, the RatioGI50 in test [2] is reported as >13.8. Also, in the test with RCC4, the result was Active.

The molecule `COCC#Cc1cnccc1-c1csc(Nc2cccc(C)c2)n1` returned a GI50 in test [1] of 0.62 µM. For the same molecule, in test [2], the RatioGI50 is given as 45. Further, in the test on RCC4, the result was Active.

In test [1], `Cc1cccc(Nc2nc(-c3ccncc3)c(CO)s2)c1` had a GI50 of 7 µM. The RatioGI50 in test [2] amounted to 2.4.

In test [1], `Cc1cccc(Nc2nc(-c3ccncc3)c(CCCN3CCOCC3)s2)c1` had a GI50 of 5.8 µM. In test [2], the RatioGI50 is recorded as 1.6.

In test [1], `OCCc1ccc(Nc2nc(-c3ccncc3)cs2)cc1` yielded a GI50 of 5 µM. Further, the RatioGI50 in test [2] worked out at 16.

In the case of `Cc1cccc(Nc2nc(-c3ccccn3)cs2)c1`, in test [1], halving of growth (GI50) required 37 µM. Also, in test [2], the RatioGI50 was determined as 0.9.

In test [1], `Cc1cccc(Nc2nc(-c3ccncc3CCCO)cs2)c1` gave a GI50 of 6.8 µM. The RatioGI50 in test [2] was >5.9.

In test [1], `Cc1cccc(Nc2nc(-c3cc(Cl)nc(Cl)c3)cs2)c1` came in with a GI50 of 15 µM. For the same molecule, the RatioGI50 in test [2] came to 2.3.

Turning to `Cc1ccc(Nc2nc(-c3ccncc3)cs2)cc1O`, in test [1], the GI50 was 12 µM. Further, the RatioGI50 in test [2] is 4.6.

Turning to `OCc1sc(Nc2ccccc2)nc1-c1ccncc1`, the GI50 in test [1] turned out to be 30 µM. Besides, in test [2], the RatioGI50 is >1.3.

Turning to `Cc1ccc(Nc2nc(-c3ccncc3)c(CO)s2)cc1`, it took 14 µM to inhibit growth in test [1] by half (GI50). The RatioGI50 in test [2] is reported as 1.2.

Molecule `CC(=O)c1ccc(-c2cnccc2-c2csc(Nc3cccc(C)c3)n2)cc1` had a GI50 in test [1] of 3.9 µM. In addition, in test [2], the RatioGI50 amounted to 9.

In test [1], `OCc1sc(Nc2ccc3c(c2)CCC3)nc1-c1ccncc1` gave a GI50 of 6.8 µM. In test [2], the RatioGI50 is on record as 1.4.

`CCc1cc(-c2csc(Nc3cccc(C)c3)n2)ccn1` displayed a 50% growth inhibitory concentration (GI50) in test [1] of 6.4 µM. Moreover, the RatioGI50 in test [2] is given as >6.3.

The molecule `c1ccc(Nc2nc(-c3ccccn3)cs2)cc1` gave a GI50 in test [1] of 35.1 µM. For the same molecule, the RatioGI50 in test [2] is on record as 0.9.
